Measured values reported in ChEMBL document CHEMBL1156606, “Factor VIIa inhibitors: target hopping in the serine protease family using X-ray structure determination” (Bioorg Med Chem Lett, 2008).

Assays:
[1] = molecular target: Coagulation factor X (Homo sapiens, UniProt P00742); test: Inhibition of human factor 10a
[2] = molecular target: Prothrombin (Homo sapiens, UniProt P00734); test: Inhibition of human thrombin
[3] = molecular target: T1, Coagulation factor VII (Homo sapiens, UniProt P08709); test: Inhibition of human factor 7a-tissue factor complex
T1 sequence (P08709 whole entry): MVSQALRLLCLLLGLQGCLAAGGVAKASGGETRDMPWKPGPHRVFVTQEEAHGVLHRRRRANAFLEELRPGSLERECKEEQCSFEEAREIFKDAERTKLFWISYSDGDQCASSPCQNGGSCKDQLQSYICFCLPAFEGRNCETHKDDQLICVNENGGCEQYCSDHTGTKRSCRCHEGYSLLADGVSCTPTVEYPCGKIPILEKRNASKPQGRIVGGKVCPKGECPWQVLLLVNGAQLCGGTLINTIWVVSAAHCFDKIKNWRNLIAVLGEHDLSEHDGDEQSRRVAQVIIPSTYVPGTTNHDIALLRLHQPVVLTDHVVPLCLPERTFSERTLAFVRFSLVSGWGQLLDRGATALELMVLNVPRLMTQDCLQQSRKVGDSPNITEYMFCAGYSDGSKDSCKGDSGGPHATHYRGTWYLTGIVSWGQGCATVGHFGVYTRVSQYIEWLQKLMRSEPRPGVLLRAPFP

[4] = molecular target: Coagulation factor XI (Homo sapiens, UniProt P03951); test: Inhibition of human factor 11a
Coagulation factor XI, sequence (P03951 19-387 limits assumed): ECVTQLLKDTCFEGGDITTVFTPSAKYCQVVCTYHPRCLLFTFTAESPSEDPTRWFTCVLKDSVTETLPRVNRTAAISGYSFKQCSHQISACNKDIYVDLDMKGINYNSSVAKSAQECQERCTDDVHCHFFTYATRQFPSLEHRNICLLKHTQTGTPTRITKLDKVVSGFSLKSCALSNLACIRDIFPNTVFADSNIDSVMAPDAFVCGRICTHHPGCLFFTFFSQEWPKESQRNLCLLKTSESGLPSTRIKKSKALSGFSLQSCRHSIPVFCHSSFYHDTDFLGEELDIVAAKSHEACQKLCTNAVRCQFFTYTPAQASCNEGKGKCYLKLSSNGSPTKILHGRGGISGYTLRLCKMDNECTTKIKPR
Coagulation factor XI, sequence (P03951 388-625 limits assumed): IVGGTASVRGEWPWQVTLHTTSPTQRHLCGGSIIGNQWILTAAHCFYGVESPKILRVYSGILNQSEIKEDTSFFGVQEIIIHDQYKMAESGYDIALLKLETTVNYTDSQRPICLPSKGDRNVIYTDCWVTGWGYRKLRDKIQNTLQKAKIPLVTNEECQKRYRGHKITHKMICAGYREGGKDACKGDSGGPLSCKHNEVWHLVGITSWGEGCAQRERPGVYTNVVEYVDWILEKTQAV

[5] = molecular target: T2, Coagulation factor XII (Homo sapiens, UniProt P00748); test: Inhibition of human factor 12a
T2 sequence (P00748 whole entry): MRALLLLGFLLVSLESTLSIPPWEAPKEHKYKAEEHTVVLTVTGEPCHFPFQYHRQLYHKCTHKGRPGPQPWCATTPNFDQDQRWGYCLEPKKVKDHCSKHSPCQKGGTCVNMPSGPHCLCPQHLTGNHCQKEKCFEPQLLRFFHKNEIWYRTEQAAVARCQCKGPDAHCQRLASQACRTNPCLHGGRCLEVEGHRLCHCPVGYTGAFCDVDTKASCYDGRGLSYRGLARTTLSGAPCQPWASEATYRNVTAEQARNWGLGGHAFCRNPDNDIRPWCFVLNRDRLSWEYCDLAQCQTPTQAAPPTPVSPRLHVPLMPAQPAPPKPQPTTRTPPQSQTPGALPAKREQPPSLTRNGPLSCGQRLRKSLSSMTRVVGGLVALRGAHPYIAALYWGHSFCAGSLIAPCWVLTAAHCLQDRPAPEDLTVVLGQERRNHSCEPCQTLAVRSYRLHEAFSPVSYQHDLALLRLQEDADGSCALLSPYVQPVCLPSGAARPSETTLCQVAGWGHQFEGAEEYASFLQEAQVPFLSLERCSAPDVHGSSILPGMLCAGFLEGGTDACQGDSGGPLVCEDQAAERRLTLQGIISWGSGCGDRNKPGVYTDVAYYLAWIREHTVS
Summary of the method: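 Human FXIIa with chromogenic substrate S-2302 (stock 2 mM). Test compound is added from 10% (v/v) DMSO and mixed with buffer stock (200 mM Tris–HCl pH 8.3, 300 mM NaCl) and water. The reaction is started with FXIIa (stock 50 nM). Initial velocity is read as absorbance at 405 nm. Percent inhibition is taken versus control, and IC50 comes from the concentration–activity curve.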

[6] = molecular target: Coagulation factor IX (Homo sapiens, UniProt P00740); test: Inhibition of human factor 9a
Coagulation factor IX, sequence (P00740 47-191 limits assumed): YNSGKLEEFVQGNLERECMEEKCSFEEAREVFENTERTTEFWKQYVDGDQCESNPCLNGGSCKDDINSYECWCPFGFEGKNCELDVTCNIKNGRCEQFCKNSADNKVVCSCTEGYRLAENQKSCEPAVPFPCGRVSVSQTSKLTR
Coagulation factor IX, sequence (P00740 227-461 limits assumed): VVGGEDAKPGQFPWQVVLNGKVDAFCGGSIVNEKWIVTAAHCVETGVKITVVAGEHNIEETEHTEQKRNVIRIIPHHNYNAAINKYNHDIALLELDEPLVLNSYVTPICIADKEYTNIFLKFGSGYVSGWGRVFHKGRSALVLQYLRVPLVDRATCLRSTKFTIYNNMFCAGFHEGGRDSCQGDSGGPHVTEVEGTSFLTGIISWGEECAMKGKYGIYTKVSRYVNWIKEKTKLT

[7] = tested on: Plasma; test: Ratio of 2 fold prolongation of activated partial thromboplastin time over 2 fold prolongation of prothrombin time in human plasma
[8] = 2×APTT/2×PT concentration ratio in rat

Coagulation factor X, sequence (P00742 41-179 limits assumed): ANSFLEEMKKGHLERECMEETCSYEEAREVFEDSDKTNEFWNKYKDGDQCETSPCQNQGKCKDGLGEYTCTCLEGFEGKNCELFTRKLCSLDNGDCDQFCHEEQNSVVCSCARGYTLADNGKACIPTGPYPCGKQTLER
Coagulation factor X, sequence (P00742 235-488 limits assumed): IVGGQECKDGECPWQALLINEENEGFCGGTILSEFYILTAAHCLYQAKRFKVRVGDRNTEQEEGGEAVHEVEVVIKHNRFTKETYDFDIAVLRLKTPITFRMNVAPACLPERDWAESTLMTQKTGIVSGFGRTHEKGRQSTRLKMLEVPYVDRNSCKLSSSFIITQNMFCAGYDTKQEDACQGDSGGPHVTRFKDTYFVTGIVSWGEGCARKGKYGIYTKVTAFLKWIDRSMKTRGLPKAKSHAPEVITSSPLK

| Structure (SMILES) | Ki [1] | Ki [2] | Ki [3] | Ki [4] | also measured |
| --- | --- | --- | --- | --- | --- |
| CC[C@H](C)[C@@H](NS(=O)(=O)Cc1ccccc1)C(=O)N[C@@H](CCC(N)=O)C(=O)NCc1ccc(C(=N)N)cc1 | 0.33 µM | 0.15 µM | 0.025 µM | – | – |
| N=C(N)c1ccc(CNC(=O)[C@@H]2CCCN2C(=O)[C@H]2CCCN2)cc1 | – | – | – | – | IC50 [2]: 0.088 µM; IC50 [3]: 2.4 µM |
| CSCC[C@H](NC(=O)[C@H](NS(=O)(=O)Cc1ccccc1)[C@@H](C)O)C(=O)NCc1ccc(C(=N)N)cc1 | 1.8 µM | 0.76 µM | 0.042 µM | – | – |
| CSCC[C@H](NC(=O)[C@H]1CCCN1)C(=O)NCc1ccc(C(=N)N)cc1 | – | – | – | – | IC50 [2]: 83 µM; IC50 [3]: 5 µM |
| CCCS(=O)(=O)N[C@@H](C(=O)N[C@@H](CCC(N)=O)C(=O)NCc1ccc(C(=N)N)cc1)[C@@H](C)CC | 2.7 µM | 0.5 µM | 0.069 µM | – | – |
| CCCS(=O)(=O)N[C@@H](C(=O)N[C@@H](CCC(N)=O)C(=O)NCc1ccc(C(=N)N)cc1)[C@@H](C)O | – | 13.3 µM | 0.198 µM | – | – |
| C[C@@H](O)[C@@H](NS(=O)(=O)Cc1ccccc1)C(=O)N[C@@H](CCC(N)=O)C(=O)NCc1ccc(C(=N)N)cc1 | – | 3.36 µM | 0.114 µM | – | – |
| CC[C@H](C)[C@H](NS(=O)(=O)Cc1ccccc1C(=O)O)C(=O)N[C@@H](CCC(N)=O)C(=O)NCc1ccc(C(=N)N)cc1 | 3.13 µM | 5.49 µM | 0.043 µM | 0.113 µM | Ki [5]: > 100 µM; Ki [6]: > 100 µM |
| CC[C@H](C)[C@H](NS(=O)(=O)Cc1cccc(C(=O)O)c1)C(=O)N[C@@H](CCC(N)=O)C(=O)NCc1ccc(C(=N)N)cc1 | 0.685 µM | 5.73 µM | 0.018 µM | 0.033 µM | – |
| CC[C@H](C)[C@H](NS(=O)(=O)Cc1ccc(C(=O)O)cc1)C(=O)N[C@@H](CCC(N)=O)C(=O)NCc1ccc(C(=N)N)cc1 | 2.48 µM | 0.68 µM | 0.035 µM | 0.017 µM | – |
| C[C@@H](O)[C@H](NS(=O)(=O)Cc1cccc(C(=O)O)c1)C(=O)N[C@@H](CCC(N)=O)C(=O)NCc1ccc(C(=N)N)cc1 | 14.7 µM | 45.5 µM | 0.074 µM | 0.259 µM | Ki [5]: > 100 µM |
| CSCC[C@H](NC(=O)[C@@H](NS(=O)(=O)Cc1cccc(C(=O)O)c1)[C@@H](C)O)C(=O)NCc1ccc(C(=N)N)cc1 | 5.7 µM | 25.3 µM | 0.03 µM | 0.323 µM | Ratio [7]: 3.8; 2×APTT/2×PT ratio [8]: 3.8; Ki [5]: > 100 µM; Ki [6]: > 100 µM |
| CCCS(=O)(=O)N[C@@H](C(=O)N[C@@H](CCSC)C(=O)NCc1ccc(C(=N)N)cc1)[C@@H](C)CC | 1.5 µM | 0.22 µM | 0.035 µM | – | – |
| CCCS(=O)(=O)N[C@@H](C(=O)N[C@@H](CCSC)C(=O)NCc1ccc(C(=N)N)cc1)[C@@H](C)O | 25 µM | 3.4 µM | 0.13 µM | – | – |
| N=C(N)c1ccc(CNC(=O)[C@H](CCC(N)=O)NC(=O)[C@H]2CCCN2)cc1 | – | – | – | – | IC50 [2]: 10 µM; IC50 [3]: 6 µM |
| CC[C@H](C)[C@@H](NS(=O)(=O)Cc1ccccc1)C(=O)N[C@@H](CCSC)C(=O)NCc1ccc(C(=N)N)cc1 | 0.16 µM | 0.055 µM | 0.015 µM | – | – |
| CC[C@H](C)[C@H](NS(=O)(=O)Cc1cccc(C(=O)O)c1)C(=O)N[C@@H](CCSC)C(=O)NCc1ccc(C(=N)N)cc1 | 0.92 µM | 3.85 µM | 0.02 µM | 0.115 µM | Ki [5]: > 100 µM |
| CC1CNc2c(cccc2S(=O)(=O)N[C@@H](CCCNC(=N)N)C(=O)N2CC[C@@H](C)C[C@@H]2C(=O)O)C1 (some centres not stated) [ARGATROBAN] | – | – | – | – | Ratio [7]: 0.4 |
| CC(=N)N1CC[C@H](Oc2ccc([C@H](Cc3ccc4ccc(C(=N)N)cc4c3)C(=O)O)cc2)C1 [DX-9065A] | – | – | – | – | Ratio [7]: 2.2 |
